# Tests used:
# Type in all cases: functional
# [1] = tested on: Chromobacterium violaceum; test: Antimicrobial activity against Chromobacterium violaceum by serial dilution method
# Method in brief: (§1)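 MIC by serial dilution in 96-well plates. Test bacteria grown in EBS medium (0.5% peptone, 0.5% glucose, 0.1% meat extract, 0.1% yeast extract, 50 mM HEPES, pH 7.0) at 30 °C with shaking at 160 rpm.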
# [2] = tested on: Mycolicibacterium diernhoferi; test: Antimicrobial activity against Mycobacterium diernhoferi by serial dilution method; method in brief: as §1
# [3] = tested on: Escherichia coli; test: Antimicrobial activity against Escherichia coli expressing mutant TOLC by serial dilution method
# [4] = tested on: Mucor hiemalis; test: Antimicrobial activity against Mucor hiemalis by serial dilution method
# Method in brief: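 Fungal MIC by serial dilution in 96-well plates. Organism cultivated in MYC medium (1.0% phytone peptone, 1.0% glucose, 1.19% HEPES, pH 7.0) at 30 °C, 160 rpm.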
# [5] = Antimicrobial activity against Arthrobacter rubellus by serial dilution method; method in brief: as §1
# [6] = tested on: Mycobacterium lacticola; test: Antimicrobial activity against Mycobacterium lacticola by serial dilution method; method in brief: as §1
# [7] = tested on: Stutzerimonas stutzeri; test: Antimicrobial activity against Pseudomonas stutzeri by serial dilution method; method in brief: as §1
# [8] = tested on: Pimelobacter simplex; test: Antimicrobial activity against Nocardioides simplex by serial dilution method; method in brief: as §1
Structure (SMILES),MIC [1] [µg/mL],MIC [2] [µg/mL],MIC [3] [µg/mL],MIC [4] [µg/mL],MIC [5] [µg/mL],MIC [6] [µg/mL],MIC [7] [µg/mL],MIC [8] [µg/mL]
C=C(C)/C=C/c1cccc2[nH]cc(C=O)c12 [INDIACEN A],16.6,16.6,16.6,16.6,16.6,16.6,> 33,8.3
CC(/C=C/c1cccc2[nH]cc(C=O)c12)=C\Cl [INDIACEN B],33,> 33,33,16.6,0.8,33,33,3.3
